The results in this text go back to ChEMBL document CHEMBL1125037, “Synthesis and antihypertensive activity of 4-(1,2-dihydro-2-oxo-1-pyridyl)-2H-1-benzopyrans and related compounds, new potassium channel activators” (1990).

Experiment [1] has as its system Rattus norvegicus. The experiment in a line: Antihypertensive effect after 1 mg/kg (po) administration in conscious spontaneously hypertensive rat (over a time period of 0-210 minutes). The class given is functional. The procedure, abridged:
(§1)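 Male Okamoto-strain SHR (280-330 g, blood pressure >180 mmHg), conscious and unrestrained, given 1 mg/kg orally as a screening dose. Mean arterial pressure was recorded directly and continuously via an aortic catheter from 1 h before to 3.5 h after dosing. The effect is the mean of the maximum individual changes over 3.5 h; N ≥ 3.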

In experiment [2] the test system is Rattus norvegicus. The experiment in a line: Dose required to reduce blood pressure by 30 mmHg after (po) administration in conscious spontaneously hypertensive rat. The class given is functional. In a few lines: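 Conscious male Okamoto-strain SHR (280-330 g, >180 mmHg) were given two to four oral doses beyond the 1 mg/kg screen. Mean arterial pressure was recorded directly via an aortic catheter in unrestrained rats. The ED30, the dose in µg/kg lowering pressure by 30 mmHg, came from linear regression of effect vs log dose.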

Experiment [3] can be described thus: Ratio of ED30(20h) to ED30(2h) was determined. The experiment is classed as functional.
For experiment [4], the system named is Rattus norvegicus. Description: Dose required to reduce mean blood pressure after 2 hr following (po) administration conscious spontaneously hypertensive rat. The experiment is classed as functional.
For experiment [5], the system named is Rattus norvegicus. Description: Dose required to reduce mean blood pressure after 20 hr following (po) administration conscious spontaneously hypertensive rat. The class given is functional.
Experiment [6] concerns Rattus norvegicus. Description: Dose required to reduce mean blood pressure was determined after 20h following(po) administration in conscious spontaneously hypertensive rat. The experiment is classed as functional.
The test system of experiment [7] is Rattus norvegicus. Description: Dose required to reduce mean blood pressure was determined after 2 hr following(po) administration in conscious spontaneously hypertensive rat. The class given is functional.
Experiment [8] relates to Rattus norvegicus. The experiment in a line: Antihypertensive effect after 1 mg/kg (po) administration in conscious spontaneously hypertensive rat (over a time period of 0-210 min). The experiment is classed as functional, organism-based. Also noted: dose 1 mg/kg. The procedure, abridged:
as §1

For the compound `CC1(C)Oc2ccc(C#N)cc2[C@]2(n3ccccc3=O)O[C@H]12`, the “Max fall in blood pressure” value in the experiment on Rattus norvegicus [1] turned out to be 69 mmHg. The compound also registered an ED30 in the experiment with Rattus norvegicus [2] of 0.202 mg/kg.
For the compound `COc1ccn([C@@H]2c3cc(C#N)ccc3OC(C)(C)[C@H]2O)c(=O)c1`, the “Max fall in blood pressure” value in the experiment on Rattus norvegicus [1] is given as 73 mmHg. The compound further gave an ED30 in the experiment with Rattus norvegicus [2] of 0.197 mg/kg.
For the compound `CC1(C)Oc2ccc(C#N)cc2C(N2N=CCCC2=O)[C@@H]1O` (stereo partly specified), the “Max fall in blood pressure” value in the experiment on Rattus norvegicus [1] was determined as 63 mmHg. For the same compound, the ED30 in the experiment on Rattus norvegicus [2] was 0.211 mg/kg; with Rattus norvegicus [4], 0.056 mg/kg; in the experiment with Rattus norvegicus [5], 0.148 mg/kg. Moreover, the Ratio in experiment [3] was determined as 2.6.
As for `COc1ccn(C2=CC(C)(C)Oc3ccc(C#N)cc32)c(=O)c1`, the “Max fall in blood pressure” value in the experiment with Rattus norvegicus [1] was determined as 113 mmHg. This compound also registered an ED30 with Rattus norvegicus [2] of 0.066 mg/kg.
In the case of `CC1(C)Oc2ccc([N+](=O)[O-])cc2[C@@H](n2ccccc2=O)[C@@H]1OC=O`, in the experiment on Rattus norvegicus [1], the “Max fall in blood pressure” value worked out at 129 mmHg. This compound also showed an ED30 with Rattus norvegicus [2] of 0.074 mg/kg.
Consider `CC1(C)Oc2ccc(C#N)cc2[C@H](N2CCCC2=O)[C@H]1O` [(-)-CROMAKALIM], for which, in the experiment on Rattus norvegicus [1], the “Max fall in blood pressure” value is reported as 78 mmHg. Moreover, the results for the ED30 with Rattus norvegicus [2], in the experiment on Rattus norvegicus [4] and in the experiment on Rattus norvegicus [5] were 0.11 mg/kg, 0.131 mg/kg and 0.603 mg/kg, respectively. Also, the Ratio in experiment [3] stood at 4.6.
On to `CC1(C)CC(n2ccccc2=O)c2cc(C#N)ccc2O1` (stereo unspecified), for which, in the experiment with Rattus norvegicus [1], the “Max fall in blood pressure” value is recorded as 92 mmHg. Besides, the ED30 with Rattus norvegicus [2] stood at 0.15 mg/kg.
As to `CC1(C)Oc2ccc(C#N)cc2C(n2ncccc2=O)[C@@H]1O` (stereo partly specified), the “Max fall in blood pressure” value in the experiment with Rattus norvegicus [1] was 77 mmHg. For the same compound, the results for the ED30 in the experiment with Rattus norvegicus [2], in the experiment with Rattus norvegicus [4] and with Rattus norvegicus [5] were 0.036 mg/kg, 0.045 mg/kg and 0.082 mg/kg, respectively. In addition, the Ratio in experiment [3] is 1.8.
Regarding `CC1(C)Oc2ccc([N+](=O)[O-])cc2[C@]2(n3ccccc3=O)O[C@H]12`, in the experiment on Rattus norvegicus [1], the “Max fall in blood pressure” value worked out at 118 mmHg. The compound further had an ED30 with Rattus norvegicus [2] of 0.06 mg/kg.
In the case of `CC1(C)Oc2ccc([N+](=O)[O-])cc2[C@@H](n2ccccc2=O)[C@@H]1O`, the figures for the ED30 with Rattus norvegicus [6], in the experiment with Rattus norvegicus [2] and in the experiment on Rattus norvegicus [7] were 0.884 mg/kg, 0.024 mg/kg and 0.035 mg/kg, respectively. In addition, in the experiment with Rattus norvegicus [1], the “Max fall in blood pressure” value is given as 113 mmHg. Further, in experiment [3], the Ratio was 25.2.
Regarding `COC(=O)c1ccc2c(c1)C(n1ccccc1=O)=CC(C)(C)O2`, in the experiment with Rattus norvegicus [1], the “Max fall in blood pressure” value is on record as 98 mmHg. Further, the ED30 in the experiment with Rattus norvegicus [2] came to 0.202 mg/kg; in the experiment with Rattus norvegicus [4], 0.573 mg/kg; in the experiment on Rattus norvegicus [5], 2.06 mg/kg. Further, in experiment [3], the Ratio is 3.6.
As for `COC(=N)c1ccc2c(c1)C(N1CCCC1=O)[C@H](O)C(C)(C)O2` (stereo partly specified), the “Max fall in blood pressure” value in the experiment with Rattus norvegicus [1] turned out to be 76 mmHg. The compound also gave an ED30 with Rattus norvegicus [2] of 0.083 mg/kg.
Turning to `CC(=O)c1ccc2c(c1)C(n1ccccc1=O)=CC(C)(C)O2`, the “Max fall in blood pressure” value in the experiment on Rattus norvegicus [1] is recorded as 130 mmHg. The ED30 in the experiment with Rattus norvegicus [2] came to 0.025 mg/kg; in the experiment on Rattus norvegicus [4], 0.074 mg/kg; with Rattus norvegicus [5], 0.546 mg/kg. For the same compound, the Ratio in experiment [3] worked out at 7.4.
The corresponding values for `CC1(C)C=C(n2ccccc2=O)c2cc(C#N)ccc2O1` [BIMAKALIM] are 142 mmHg, 0.01 mg/kg, 0.036 mg/kg, 0.186 mg/kg and 5.2.
Turning to `CC1(C)Oc2ccc(C#N)cc2[C@@H](n2ccccc2=O)[C@@H]1O` [EMAKALIM], the ED30 with Rattus norvegicus [6] came out at 0.138 mg/kg; in the experiment on Rattus norvegicus [2], 0.05 mg/kg; with Rattus norvegicus [7], 0.045 mg/kg. The “Max fall in blood pressure” value in the experiment on Rattus norvegicus [1] is recorded as 108 mmHg. In experiment [3], the Ratio came out at 3.1.
As to `CCOc1ccn(C2=CC(C)(C)Oc3ccc(C#N)cc32)c(=O)c1`, the “Max fall in blood pressure” value in the experiment on Rattus norvegicus [1] is given as 136 mmHg. Moreover, the ED30 with Rattus norvegicus [2] is 0.017 mg/kg; in the experiment with Rattus norvegicus [4] it was 0.137 mg/kg; with Rattus norvegicus [5], greater than 1 mg/kg. Also, in experiment [3], the Ratio was greater than 7.3.
Turning to `CC(=O)O[C@H]1[C@H](n2ccccc2=O)c2cc(C#N)ccc2OC1(C)C`, in the experiment on Rattus norvegicus [1], the “Max fall in blood pressure” value is reported as 89 mmHg. The ED30 in the experiment with Rattus norvegicus [2] was determined as 0.106 mg/kg; in the experiment on Rattus norvegicus [4], 0.112 mg/kg; in the experiment with Rattus norvegicus [5] it was 0.405 mg/kg. In addition, the Ratio in experiment [3] was found to be 3.6.
As for `CC1(C)Oc2ccc(C#N)cc2C(n2ccncc2=O)[C@@H]1O` (stereo partly specified), the “Max fall in blood pressure” value in the experiment on Rattus norvegicus [1] was found to be 75 mmHg. The ED30 with Rattus norvegicus [2] was 0.01 mg/kg; in the experiment on Rattus norvegicus [4] it was 0.291 mg/kg; in the experiment on Rattus norvegicus [5], 1.29 mg/kg. Further, the Ratio in experiment [3] stood at 4.4.
As for `CC1(C)C=C(n2ccccc2=O)c2cc(Br)ccc2O1`, the “Max fall in blood pressure” value in the experiment on Rattus norvegicus [1] is given as 131 mmHg. Also, the results for the ED30 with Rattus norvegicus [2], in the experiment with Rattus norvegicus [4] and with Rattus norvegicus [5] were 0.11 mg/kg, 0.069 mg/kg and 1.27 mg/kg, respectively. Also, the Ratio in experiment [3] turned out to be 18.4.
The corresponding values for `CC1(C)Oc2ccc(C#N)cc2[C@@H](n2ccccc2=O)[C@@H]1OC=O` are 101 mmHg, 0.03 mg/kg, 0.067 mg/kg, 0.416 mg/kg and 6.2.
With `CC1(C)C=C(n2ccc3ccccc3c2=O)c2cc(C#N)ccc2O1`, in the experiment with Rattus norvegicus [8], the “Max fall in blood pressure” value was “Not significant”.
Consider `Cc1coc(-c2ccc3c(c2)C(N2CCCC2=O)[C@H](O)C(C)(C)O3)n1` (stereo partly specified), for which the “Max fall in blood pressure” value in the experiment with Rattus norvegicus [8] was “Not significant”.
With `CC(=O)Oc1cccn([C@@H]2c3cc(C#N)ccc3OC(C)(C)[C@H]2O)c1=O`, in the experiment with Rattus norvegicus [8], the “Max fall in blood pressure” value was “Not significant”.
With `Cc1csc(-c2ccc3c(c2)C(N2CCCC2=O)[C@H](O)C(C)(C)O3)n1` (stereo partly specified), in the experiment with Rattus norvegicus [8], the “Max fall in blood pressure” value is “Not significant”.
`CC1(C)C=C(n2ccccc2=O)c2cc([N+](=O)[O-])ccc2O1`: the “Max fall in blood pressure” value in the experiment on Rattus norvegicus [1] was 140 mmHg. For the same compound, the figures for the ED30 with Rattus norvegicus [2], with Rattus norvegicus [4] and in the experiment with Rattus norvegicus [5] were 0.00083 mg/kg, 0.0007 mg/kg and 0.102 mg/kg, respectively. Besides, the Ratio in experiment [3] is 146.
As for `CC1(C)C=C(n2cc(N)ccc2=O)c2cc(C#N)ccc2O1`, the “Max fall in blood pressure” value in the experiment on Rattus norvegicus [1] is 94 mmHg. In addition, the ED30 with Rattus norvegicus [2] turned out to be 0.206 mg/kg; in the experiment on Rattus norvegicus [4] it was 0.341 mg/kg; in the experiment with Rattus norvegicus [5], 1.61 mg/kg. In addition, the Ratio in experiment [3] turned out to be 4.7.
The corresponding values for `CC1(C)C=C(n2ccncc2=O)c2cc(C#N)ccc2O1` are 105 mmHg, 0.022 mg/kg, 0.038 mg/kg, 0.357 mg/kg and 9.4.
For `O=c1ccccn1C1=CC2(CCCC2)Oc2ccc([N+](=O)[O-])cc21`, the “Max fall in blood pressure” value in the experiment with Rattus norvegicus [8] was “Not significant”.
Still for that read-out and setting: as for `CC1(C)C=C(n2cc(Br)cc(Br)c2=O)c2cc(C#N)ccc2O1`, the entry is “Not significant”; as for `CC1(C)Oc2ccc(C=O)cc2[C@@H](n2ccccc2=O)[C@@H]1O`, “Not significant”.
